System: MS2 coat protein
Experiment: apparent Kd, MS2 coat protein; higher = weaker binding; RNA-MaP array; FMN 200 µM where present
Summary of the method: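 The apparent Kd is reported as the median of filtered per-cluster binding-curve fits. To get these curves, designs transcribed by stalled E. coli RNA polymerase on Illumina sequencing-chip clusters were titrated with SNAP-549-labelled MS2 coat protein from 0.7 or 1.5 nM, doubling to 3 µM. Titrations were run without and then with constant ligand in 100 mM Tris-HCl pH 7.5, 80 mM KCl, 4 mM MgCl2, BSA, DTT, yeast tRNA and Tween-20, and green signal was normalised to red-channel RNA signal and control-cluster median Fmax.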

[1] = designed as: ON switch for flavin mononucleotide, no ligand
[2] = ligand present: flavin mononucleotide, designed as: ON switch for flavin mononucleotide
[3] = designed as: OFF switch for flavin mononucleotide, no ligand
[4] = ligand present: flavin mononucleotide, designed as: OFF switch for flavin mononucleotide

| Sequence | apparent Kd [1] [nM] | apparent Kd [2] [nM] | apparent Kd [3] [nM] | apparent Kd [4] [nM] |
| --- | --- | --- | --- | --- |
| AAACAUGAGGAUCACCCAUGUAAACGAGAAGGGCGAGAGAGUAGAGGAUAGGAGAAAGAUGAGUCGCAGGAUAUCGACCUCAUA | 16 | 17 |  |  |
| GGAUUUGGUCCAAUUUCGGUGAGUAAGGAUAUGCAUGGCAUACAUGAGGAUCACCCAUGUUGUCGGCAGAAGGUGCCACAACGU | 45.7 | 16.3 |  |  |
| AAAUUUAACGAAGGAUAUACUAACAUGAGGAUCACCCAUGUGUGUUUCGUGUUGCUGAAAUUCGGGUAGAAGGUCGUAUACAUA |  |  | 41 | 28.7 |
| UGGUUCAUGGGAGGAUAUGGGAUGAUAACAUGAGGAUCACCCAUGUUAAAGAUGCCGAGAGGCAACUAGAAGGCCCAUGAACCU | 268 | 61.7 |  |  |
| GAGAAGUCAGGAUAUCCAUGGCGGCACUUGCGUGGUGGCGUGGAGAAGGGACAUGAGGAUCACCCAUGUAAAGC |  |  | 54 | 34.9 |
| ACAGACCAUCGAGGAUAUGAACAUGAGGAUCACCCAUGUAAGUGGAAGAUGGUGAUUCCUGGGCUUCAGAAGGCGAACGUCAGG |  |  | 6.12 | 11.8 |
| GUCUCCGCUCGAGGAUAUAGCUGCAUGUAGUGUCCUGAGGCACAUGAGGAUCACCCAUGUGUAGGCUAGAAGGCGACGGACACU |  |  |  | 29.2 |
| AAACAUGUCCGAGGAUAUCUGAAAACAUUUUUAAGAGAAGGCGGACAUGAGGAUCACCCAUGUCUCUCCUCAUCAAAUCCAAAU |  |  | 17.5 | 73.2 |
| AGAUUUGUACAUGAGGAUCACCCAUGUUAAUAGGUGUUUGUCAGAAGGCAUUAAUAGAGAUUUAAUGAGGAUAUGAAUUUACAA | 58.2 | 28.9 |  |  |
| CGGUUGUCAGGAUAUACGAACAUGUCGCCAGAUGUCAUGGUACAUGAGGAUCACCCAUGUAGAAGGGAGGAGGU |  |  | 135 | 80 |
| GGAACGAUCAUCAUUGAACAUGAGGAUCACCCAUGUACGAUGUAGGAUAUAUACCCGGUCAAGGUAUAGAAGGACAGGGUACAG |  |  | 18.6 | 55.4 |
| CCAUAAUUGAUCCAAUUUUACAACAUGAGGAUCACCCAUGUGCAGGAUAUCGUGAAAGUUAAAUACGAGAAGGGCAAGAACUGC |  |  | 560 | 356 |
| UUUCUCUGGGCGUCUUCUUACAUGAGGAUCACCCAUGUUUCAUAGGAUAUGCUAUAGUGUUACAUGCAGAAGGAUGUUUGUUUU |  |  | 234 | 474 |
| AAUAUGAGCUGGUAAAUAAAACCGACAUGAGGAUCACCCAUGUAGGAUAUCAGCACGAUAAGUGCUGAGAAGGACAUCCAGCUC |  |  | 14.4 | 16.7 |
| GCCGGAGAAGGAUAUACAUGAGGAUCACCCAUGUUCUUGGGCGAAAUAAAUUCCUAGAGUAGAAGGUCUAGGCA |  |  | 18.7 | 41.5 |
| GUUGACAGCACAGGAUAUGCGCAGUCUAUAUCACAUGAGGAUCACCCAUGUCGGCAACAGACCGAGCAGAAGGGUGCGAGUGUG | 235 | 39.7 |  |  |
| GAGUGACAUGAGGAUCACCCAUGUGAGGAUAUCGGACGGACCAAAUUAACAACAACCGCGAGAAGGCACAUCGG |  |  | 146 | 135 |
| GGAUCGAAUGUGAGGAUAUACCACUGGAUACAGUGGUAGAAGGCACAUGAGGAUCACCCAUGUCCUUACGAUCC |  |  | 96.5 | 319 |
| GAAAACGGAGAGGAUAUUUGAGAUCAAAGCUCCAAAGAAGGCUCCACAUGAGGAUCACCCAUGUGGUCUUCAAA |  |  | 13.5 | 111 |
| AUCUUGUCAGGAUAUCUGACAAGUGACGAAAGUCACAGUUCAGAGAAGGUACAUGAGGAUCACCCAUGUAGAAC |  |  | 19.4 | 19.2 |
| UGGUGACGUGUAGGAUAUGGAGGUGGGUUUUGGCCAGAAGGACAUGAGGAUCACCCAUGUGGUAGAGGGUUGGCGGUGGCCCGU |  |  | 17.7 | 15.2 |
| CCUUAAAUUGUAAGGAUAUUAAAGCUGCUGAGUUAUAAGAAGGUACAUGAGGAUCACCCAUGUUCGGCAGGGUC |  |  | 17.8 | 18.4 |
| AAUUCACAUGAGGAUCACCCAUGUCAGGAUAUGGUUUCACGUGUUUCUGUGCUUGAGGCCAGAAGGGACAGCUA |  |  | 65.5 | 76.5 |

— the EternaBench riboswitch data
